NPY-Y2 PAM-ag = potentiators or agonists of human neuropeptide Y receptor Y2 | P49146 | actives 0.45% (n = 220,000) | activation, % at 3.6 µM | AID 1359 | cells expressing NPY-Y2, potentiator/agonist read-out; in the data active means activation above about 27%;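 further: cells stimulated with NPY near EC25 plus isoproterenol at EC100; 0% = vehicle plus submaximal agonist and 100% = vehicle plus saturating agonist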
NPY1 pot ag = potentiates or activates human NPY-Y1 receptor | P25929 | NPY-Y1 expressing cells, potentiator/agonist activation | activation, % at 3.6 µM | actives 0.37% (n = 220,000) | AID 1304; in the data active means activation above about 33%, passing the limit was not always enough;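 further: cells stimulated with NPY at EC10 then isoproterenol at EC100; 0% = low agonist plus stimulus and 100% = saturating agonist plus stimulus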
Target sequence (P25929 whole entry, looked up): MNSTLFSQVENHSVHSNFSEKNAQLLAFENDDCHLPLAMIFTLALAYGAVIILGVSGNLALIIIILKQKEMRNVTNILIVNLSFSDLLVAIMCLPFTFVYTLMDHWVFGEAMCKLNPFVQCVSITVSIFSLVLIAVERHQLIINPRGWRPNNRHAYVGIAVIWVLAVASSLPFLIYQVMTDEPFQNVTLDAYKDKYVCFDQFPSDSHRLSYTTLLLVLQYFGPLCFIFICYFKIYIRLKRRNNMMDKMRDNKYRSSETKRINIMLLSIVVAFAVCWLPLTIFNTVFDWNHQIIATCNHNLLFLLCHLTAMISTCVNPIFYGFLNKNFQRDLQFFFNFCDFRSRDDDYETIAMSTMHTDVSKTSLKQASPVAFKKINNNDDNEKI
INS promoter inh = TRM-6 insulin promoter activity inhibition. actives 0.9% (n = 130,000). inhibition, % at 2 µM. AID 1273. TRM-6 cells, insulin promoter-eGFP reporter, imaging; reporter expression induced with tamoxifen;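 active means inhibition above the mean plus 3 SD, with well images judged a real hit on visual review, cut at about 60% in these data, passing the limit was not always enough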
RAM inhibit = inhibitors of the yeast RAM network; S. cerevisiae dse1pr::URA3 reporter, 5-FOA growth OD615, 2 d; analog-sensitive cbk1-as2 kinase mutant strain; inhibition, % at 50 µM; actives 1.8% (n = 190,000); AID 868;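 active means inhibition above a set limit, 3 SD over mean compound inhibition, cut at about 8.4% in these data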;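 further: 0% = DMSO-only wells with no growth and 100% = 10 µM 1-NA-PP1 full growth; inhibition rescues growth on 5-FOA so higher OD means more RAM inhibition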
NPY-Y2 antag = blocks the human neuropeptide Y Y2 receptor | P49146 | NPY-Y2 expressing cells, antagonist mode | inhibition, % at 2.7 µM | actives 0.99% (n = 140,000) | AID 793; in the data active means inhibition above about 17%;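 further: 0% = vehicle with agonist challenge and 100% = reference antagonist with challenge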
NPY Y1 blocker = antagonists of human neuropeptide Y receptor Y1 | inhibition, % at 3.6 µM | HEK293-CNG Y1 cells, membrane potential fluorescence; NPY at EC95, then isoproterenol | actives 1% (n = 200,000) | AID 1040 | P25929;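 active means inhibition above the campaign mean inhibition of all tested compounds plus 3 SD, cut at about 20% in these data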;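 further: 0% = DMSO wells given NPY plus isoproterenol and 100% = isoproterenol alone without NPY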
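Test system: HEK293 cells co-expressing NPY Y1 receptor and cyclic-nucleotide gated channel; Also added: NPY (25 nM), isoproterenol (1 µM), Ro 20-1724 (25 µM); Compound dosing: one concentration, 3.6 µM, in 0.4% DMSO; Timing: dye 3 h, compound 60 min room temperature, stimulation 45 min; Technique: Membrane-potential fluorescent dye readout.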
Starred values were filed as active, the others as inactive. Rows were chosen to be rich in hits. Some 3.8% of all compounds tested hit in one or more screens of this group.

How did O=C(CCC(=O)c1cccs1)NCc1ccc(Cl)cc1 do in these assays?
NPY-Y2 PAM-ag: -3; NPY1 pot ag: -8; INS promoter inh: 70*; RAM inhibit: 1; NPY-Y2 antag: 1; NPY Y1 blocker: -2

How did CC(C)c1nnc(SCC(=O)NCc2ccco2)n1C do in these assays?
NPY-Y2 PAM-ag: -1; NPY1 pot ag: 12; INS promoter inh: 11; RAM inhibit: 0; NPY-Y2 antag: 1; NPY Y1 blocker: -4

What do the screens show for `O=C(CCN1CCc2ccccc2CC1)c1ccc2c(c1)OCCO2`?
NPY-Y2 PAM-ag: -9; NPY1 pot ag: -20; INS promoter inh: 53; RAM inhibit: -1; NPY-Y2 antag: 8; NPY Y1 blocker: 8

Results for O=C1CCC(C(=O)N(Cc2ccco2)C2(C(=O)NC3CCCC3)CCCCC2)N1 (centres undefined) ?
NPY-Y2 PAM-ag: 6; NPY1 pot ag: -26; INS promoter inh: 31; RAM inhibit: 1; NPY-Y2 antag: 23*; NPY Y1 blocker: 22*

How did COC(=O)C1=C(C)N(CCc2ccc(OC)c(OC)c2)C(=O)/C1=C\N(C)C do in these assays?
NPY-Y2 PAM-ag: -4; NPY1 pot ag: 7; RAM inhibit: 0; NPY-Y2 antag: 1; NPY Y1 blocker: -1

How did CCCNC(=O)c1cccc(COCC(F)(F)C(F)F)c1 do in these assays?
NPY-Y2 PAM-ag: 16; NPY1 pot ag: 18; INS promoter inh: -225; RAM inhibit: 0; NPY-Y2 antag: 0; NPY Y1 blocker: -1

What do the screens show for `CC(Sc1nc(-c2ccccc2)cs1)C(=O)Nc1ccc(Cl)cn1` (centres undefined)?
NPY-Y2 PAM-ag: -6; NPY1 pot ag: -27; RAM inhibit: 9.5*; NPY-Y2 antag: 9; NPY Y1 blocker: 15

Results for Clc1ccc(-c2csc(Nc3cccnc3)n2)cc1 ?
NPY-Y2 PAM-ag: 24; NPY1 pot ag: 16

Results for CCOc1ccc(N(C(=O)c2cnsn2)C(C(=O)NC2CCCCC2)c2ccncc2)cc1 (centres undefined) ?
NPY-Y2 PAM-ag: 12; NPY1 pot ag: -27; INS promoter inh: -39; RAM inhibit: 1; NPY-Y2 antag: 20*; NPY Y1 blocker: 34*

How did CN(C)c1nc(-c2ccccc2)cc(C(F)(F)F)c1C#N do in these assays?
NPY-Y2 PAM-ag: -3; NPY1 pot ag: -14; INS promoter inh: 19; RAM inhibit: 8; NPY-Y2 antag: 10; NPY Y1 blocker: 17

How did Cc1c(C(=O)NCc2cccnc2)oc2c1C(=O)CC(C)(C)C2 do in these assays?
NPY-Y2 PAM-ag: -12; NPY1 pot ag: -21; INS promoter inh: 79*; RAM inhibit: 1; NPY-Y2 antag: 1; NPY Y1 blocker: 13

Results for Cc1cc(C)c(S(C)(=O)=O)c(N(C)N)n1 ?
NPY-Y2 PAM-ag: -2; NPY1 pot ag: -13; INS promoter inh: 75*; RAM inhibit: 0; NPY Y1 blocker: -2

What do the screens show for `Cc1nc2ccc(NC(=O)N3CCSCC3)cc2s1`?
NPY-Y2 PAM-ag: -7; NPY1 pot ag: -5; INS promoter inh: -34; RAM inhibit: 1; NPY-Y2 antag: 2; NPY Y1 blocker: 6

Results for CCCc1cc(C(=O)Nc2sc(C)c(CC)c2C#N)no1 ?
NPY-Y2 PAM-ag: 3; NPY1 pot ag: 21; INS promoter inh: 70*; RAM inhibit: 2; NPY-Y2 antag: 6; NPY Y1 blocker: 5

How did COc1cc2c(cc1NC(=O)C(C)OC(=O)c1ccc(S(=O)(=O)Nc3ccccc3Cl)cc1)oc1ccccc12 (centres undefined) do in these assays?
NPY-Y2 PAM-ag: -14; NPY1 pot ag: -1; RAM inhibit: 11*; NPY Y1 blocker: 3

What do the screens show for `CC(C)(C)[C@@H]1C=C(C(=O)Nc2ccccc2)O[C@H](OCc2ccc(CO)cc2)C1`?
NPY-Y2 PAM-ag: -9; NPY1 pot ag: 10; RAM inhibit: 8.5*; NPY Y1 blocker: 5

How did Cc1cccc(CSc2ncccc2C(=O)O)c1 do in these assays?
NPY-Y2 PAM-ag: -22; NPY1 pot ag: -38; INS promoter inh: 33; RAM inhibit: 3; NPY-Y2 antag: 9; NPY Y1 blocker: 5

What do the screens show for `COc1ccc(/C=N/n2c(N)nc3ccccc32)cc1OC`?
NPY-Y2 PAM-ag: 8; NPY1 pot ag: 13; INS promoter inh: 75*; RAM inhibit: 2; NPY-Y2 antag: -3; NPY Y1 blocker: 3

Results for COc1cc(NS(=O)(=O)c2ccc(N/C=C(\C#N)c3nc4cc(Cl)ccc4o3)cc2)nc(OC)n1 ?
NPY-Y2 PAM-ag: -17; NPY1 pot ag: -9; INS promoter inh: 27; RAM inhibit: 9.1*; NPY-Y2 antag: 2; NPY Y1 blocker: 2

What do the screens show for `COc1ccc(/C=C/C(=O)Nc2cc(S(=O)(=O)N3CCOCC3)ccc2N2CCCC2)cc1OC`?
NPY-Y2 PAM-ag: -9; NPY1 pot ag: -11; RAM inhibit: 0; NPY Y1 blocker: 5

What do the screens show for `Cc1ccc(Cn2c(=N)n(CC(O)COc3ccccc3)c3ccccc32)cc1` (centres undefined)?
NPY-Y2 PAM-ag: -25; NPY1 pot ag: -57; INS promoter inh: -58; RAM inhibit: -1; NPY-Y2 antag: 34*; NPY Y1 blocker: 36*

How did COc1ccc(NC(=O)COC(=O)C2CCC(C(C)(C)C)CC2)c([N+](=O)[O-])c1 (centres undefined) do in these assays?
NPY-Y2 PAM-ag: -4; NPY1 pot ag: 3; INS promoter inh: 18; RAM inhibit: 11*; NPY-Y2 antag: 5; NPY Y1 blocker: 2

Results for CCN(CC)c1ccc(CNc2nc3ccccc3n2CC)cc1 ?
NPY-Y2 PAM-ag: 5; NPY1 pot ag: 2

Results for COc1cccc(-c2nnc(SCC(=O)N3CCCc4ccccc43)o2)c1 ?
NPY-Y2 PAM-ag: -19; NPY1 pot ag: -65; INS promoter inh: 61; RAM inhibit: 8.5*; NPY-Y2 antag: 11; NPY Y1 blocker: 10

Results for CC1CC(=O)c2c(cc3c(-c4c(O)cc(O)c5c(O)c6c(cc45)OC(C)CC6=O)c(O)cc(O)c3c2O)O1 (centres undefined) ?
NPY-Y2 PAM-ag: -19; NPY1 pot ag: -3; RAM inhibit: 9.4*; NPY Y1 blocker: 3

What do the screens show for `Fc1ccc(C2CC(c3cccs3)=NN2C(=S)Nc2ccccc2)cc1` (centres undefined)?
NPY-Y2 PAM-ag: 6; NPY1 pot ag: -11; RAM inhibit: 5; NPY-Y2 antag: -4; NPY Y1 blocker: 0

Results for Cc1ccc(CN=C2NC(=O)C(CC(=O)NCCc3ccccc3)S2)cc1 (centres undefined) ?
NPY-Y2 PAM-ag: 5; NPY1 pot ag: 2; INS promoter inh: 55; RAM inhibit: 4; NPY Y1 blocker: 3

What do the screens show for `CCOC(=O)c1c(NC(=S)Nc2ccccc2)sc(C)c1C`?
NPY-Y2 PAM-ag: -2; NPY1 pot ag: -18; INS promoter inh: 46; RAM inhibit: 9.6*; NPY-Y2 antag: 1; NPY Y1 blocker: 4

Source: PubChem (several laboratories)
